Experimental findings from ChEMBL document CHEMBL2062487, “Design, synthesis and evaluation of clinafloxacin triazole hybrids as a new type of antibacterial and antifungal agents” (2012) are described below.

Experiment [1] relates to Staphylococcus aureus. Description: Antibacterial activity against methicillin-resistant Staphylococcus aureus N 315 by two fold broth dilution method. The experiment is classed as functional. To be noted: N315. The gist of the method:
(§1)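 Twofold broth dilution in 96-well microtest plates following NCCLS guidance. Endpoint is the MIC (µg/mL), the lowest concentration that inhibits growth. Clinafloxacin, chloramphenicol and fluconazole served as positive controls.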

A further experiment deals with Shigella dysenteriae. Description: Antibacterial activity against Shigella dysenteriae by two fold broth dilution method. The class given is functional. The gist of the method:
as §1
Background: Broth dilution looks for growth in wells or tubes with falling amounts of substance.

Experiment [2] concerns Staphylococcus aureus. Description: Antibacterial activity against Staphylococcus aureus ATCC […] by two fold broth dilution method. The class given is functional. The gist of the method: (§2)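 MIC was determined by twofold broth dilution in microplates, following NCCLS recommendations. Clinafloxacin, chloramphenicol and fluconazole served as positive controls. Values are given in μg/mL.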

In a further experiment the test system is Escherichia coli. Description: Antibacterial activity against Escherichia coli JM109 by two fold broth dilution method. The class given is functional. The gist of the method: as §2
The next experiment relates to Candida. Description: Antifungal activity against Candida mycoderma by two fold broth dilution method. The class given is functional. The gist of the method:
as §2

Experiment [3] has as its system Micrococcus luteus. Description: Ratio of chloramphenicol MIC to compound MIC for Micrococcus luteus ATCC 4698. The class given is functional, NCTC 2665.
For experiment [4], the system named is Micrococcus luteus. Description: Antibacterial activity against Micrococcus luteus ATCC 4698 by two fold broth dilution method. The experiment is classed as functional. To be noted: NCTC 2665. The gist of the method: as §2
The test system of another experiment is Bacillus subtilis. Description: Antibacterial activity against Bacillus subtilis ATCC 6633 by two fold broth dilution method. The experiment is classed as functional. The gist of the method:
as §2

For another experiment, the system named is Candida albicans. Description: Antifungal activity against Candida albicans ATCC 76615 by two fold broth dilution method. The experiment is classed as functional. The gist of the method: as §2
Another experiment deals with Pseudomonas aeruginosa. Description: Antibacterial activity against Pseudomonas aeruginosa by two fold broth dilution method. The experiment is classed as functional. The gist of the method:
as §2

Experiment [5] in a line: Antibacterial activity against Bacillus proteus by two fold broth dilution method. The experiment is classed as functional. The gist of the method: as §2
Another experiment has as its system Bacillus. Description: Ratio of clinafloxacin MIC to compound MIC for Bacillus proteus. The class given is functional.

≈ marks a conversion by molar mass, not a printed value. Bounds are passed on as bounds.

For orientation: MIC means the least concentration at which growth counts as inhibited. Read a low MIC as greater potency. Consider `Cc1ccc(C2(Cn3cncn3)CO2)cc1` (racemic), for which the MIC with Staphylococcus aureus [1] amounted to 512 µg/mL (≈ 2380 µM); with Shigella dysenteriae it was 256 µg/mL (≈ 1190 µM); against Staphylococcus aureus [2] it was 256 µg/mL (≈ 1190 µM); in the experiment on Escherichia coli, 256 µg/mL (≈ 1190 µM); against Candida it was 1 µg/mL (≈ 4.65 µM); against Micrococcus luteus [4], 1 µg/mL (≈ 4.65 µM). Besides, the MIC was found to be 8 µg/mL (≈ 37.2 µM) with Bacillus subtilis, 256 µg/mL (≈ 1190 µM) against Candida albicans, 256 µg/mL (≈ 1190 µM) against Pseudomonas aeruginosa and 256 µg/mL (≈ 1190 µM) in experiment [5]. Besides, the Ratio in the experiment on Micrococcus luteus [3] worked out at 8.

For the compound `Fc1ccc(C2(Cn3cncn3)CO2)cc1F` (racemic), the MIC in the experiment on Staphylococcus aureus [1] amounted to 256 µg/mL (≈ 1080 µM); with Shigella dysenteriae, 64 µg/mL (≈ 270 µM); in the experiment with Staphylococcus aureus [2], 256 µg/mL (≈ 1080 µM); in the experiment on Escherichia coli it was 128 µg/mL (≈ 540 µM); with Candida it was 8 µg/mL (≈ 33.7 µM); in the experiment on Micrococcus luteus [4] it was 8 µg/mL (≈ 33.7 µM). Further, the MIC in the experiment on Bacillus subtilis was determined as 32 µg/mL (≈ 135 µM); with Candida albicans it was 128 µg/mL (≈ 540 µM); with Pseudomonas aeruginosa, 64 µg/mL (≈ 270 µM); in [5] it was 64 µg/mL (≈ 270 µM).

As for `Clc1ccc(C2(Cn3cncn3)CO2)c(Cl)c1` (racemic), the MIC with Staphylococcus aureus [1] came out at 256 µg/mL (≈ 948 µM); in the experiment with Shigella dysenteriae, 64 µg/mL (≈ 237 µM); against Staphylococcus aureus [2], 256 µg/mL (≈ 948 µM); against Escherichia coli, 256 µg/mL (≈ 948 µM); against Candida it was 16 µg/mL (≈ 59.2 µM); in the experiment on Micrococcus luteus [4], 32 µg/mL (≈ 118 µM). Also, the MIC against Bacillus subtilis is 32 µg/mL (≈ 118 µM); in the experiment with Candida albicans, 32 µg/mL (≈ 118 µM); against Pseudomonas aeruginosa, 128 µg/mL (≈ 474 µM); in experiment [5], 64 µg/mL (≈ 237 µM).

Take `O=C(O)c1cn(C2CC2)c2c(Cl)c(N3CCC(NCC(O)(Cn4cncn4)c4ccc(Cl)cc4)C3)c(F)cc2c1=O` (racemic): the MIC in the experiment with Staphylococcus aureus [1] is more than 512 µg/mL; against Shigella dysenteriae, more than 512 µg/mL; with Staphylococcus aureus [2], more than 512 µg/mL; against Escherichia coli, 32 µg/mL (≈ 53.2 µM); with Candida, more than 512 µg/mL; against Micrococcus luteus [4] it was more than 512 µg/mL. Besides, the MIC against Bacillus subtilis is more than 512 µg/mL; against Candida albicans it was more than 512 µg/mL; against Pseudomonas aeruginosa, more than 512 µg/mL; in experiment [5], 512 µg/mL (≈ 851 µM).

Consider `O=C(O)c1cn(C2CC2)c2c(Cl)c(N3CCC(NCC(O)(Cn4cncn4)c4ccc(F)cc4F)C3)c(F)cc2c1=O` (racemic), for which the MIC was 0.25 µg/mL (≈ 0.415 µM) with Staphylococcus aureus [1]; 0.5 µg/mL (≈ 0.829 µM) against Shigella dysenteriae; 0.5 µg/mL (≈ 0.829 µM) with Staphylococcus aureus [2]; 1 µg/mL (≈ 1.66 µM) in the experiment on Escherichia coli; 0.5 µg/mL (≈ 0.829 µM) in the experiment with Candida; 0.5 µg/mL (≈ 0.829 µM) against Micrococcus luteus [4]. Moreover, the MIC against Bacillus subtilis was found to be 0.5 µg/mL (≈ 0.829 µM); with Candida albicans, 0.5 µg/mL (≈ 0.829 µM); against Pseudomonas aeruginosa it was 0.5 µg/mL (≈ 0.829 µM); in experiment [5], 0.25 µg/mL (≈ 0.415 µM). Further, the Ratio in the experiment on Bacillus was found to be 2.

Consider `O=C(N[C@H](CO)[C@H](O)c1ccc([N+](=O)[O-])cc1)C(Cl)Cl` [CHLORAMPHENICOL], for which the MIC is 16 µg/mL (≈ 49.5 µM) in the experiment with Staphylococcus aureus [1]; 32 µg/mL (≈ 99 µM) in the experiment on Shigella dysenteriae; 16 µg/mL (≈ 49.5 µM) against Staphylococcus aureus [2]; 32 µg/mL (≈ 99 µM) with Escherichia coli; more than 512 µg/mL against Candida; 8 µg/mL (≈ 24.8 µM) against Micrococcus luteus [4]. For the same compound, the MIC in the experiment on Bacillus subtilis was 32 µg/mL (≈ 99 µM); in the experiment with Candida albicans, more than 512 µg/mL; in the experiment with Pseudomonas aeruginosa, 32 µg/mL (≈ 99 µM); in experiment [5], 32 µg/mL (≈ 99 µM).

Regarding `NC1CCN(c2c(F)cc3c(=O)c(C(=O)O)cn(C4CC4)c3c2Cl)C1` (configuration not stated) [CLINAFLOXACIN], the MIC is 1 µg/mL (≈ 2.73 µM) against Staphylococcus aureus [1]; 1 µg/mL (≈ 2.73 µM) in the experiment with Shigella dysenteriae; 0.5 µg/mL (≈ 1.37 µM) in the experiment on Staphylococcus aureus [2]; 0.5 µg/mL (≈ 1.37 µM) in the experiment on Escherichia coli; more than 512 µg/mL in the experiment on Candida; 0.5 µg/mL (≈ 1.37 µM) against Micrococcus luteus [4]. Further, the MIC is 0.5 µg/mL (≈ 1.37 µM) in the experiment on Bacillus subtilis, more than 512 µg/mL against Candida albicans, 0.5 µg/mL (≈ 1.37 µM) against Pseudomonas aeruginosa and 0.5 µg/mL (≈ 1.37 µM) in experiment [5].

Turning to `OC(Cn1cncn1)(Cn1cncn1)c1ccc(F)cc1F` [FLUCONAZOLE], the MIC against Staphylococcus aureus [1] is more than 512 µg/mL; against Shigella dysenteriae, more than 512 µg/mL; with Staphylococcus aureus [2], more than 512 µg/mL; with Escherichia coli, more than 512 µg/mL; against Candida, 0.5 µg/mL (≈ 1.63 µM); in the experiment on Micrococcus luteus [4], more than 512 µg/mL. Besides, the MIC is more than 512 µg/mL against Bacillus subtilis, 0.5 µg/mL (≈ 1.63 µM) against Candida albicans, more than 512 µg/mL with Pseudomonas aeruginosa and more than 512 µg/mL in experiment [5].
